Results as given in ChEMBL document CHEMBL4373647, “Design, synthesis, and antimicrobial evaluation of 1,4-dihydroindeno[1,2-c]pyrazole tethered carbohydrazide hybrids: exploring their in silico ADMET, ergosterol inhibition and ROS inducing potential” (Medchemcomm, 2019).
≈ marks a conversion by molar mass, not a printed value. Calls of active or inactive are those of the source. The calls are words filed in the database; no cut-off is given here.

Tests used:
Micrococcus luteus = test: Antibacterial activity against Micrococcus luteus MTCC 2470 assessed as inhibition of bacterial growth incubated for 24 hrs by agar well diffusion method; format: functional; conditions: MTCC 2470, 24 h
Method in brief: (§1)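 Strains from MTCC; inoculum at 0.5 McFarland spread on Mueller-Hinton agar; 6 mm wells loaded with compound over 125–0.97 µg/mL; ciprofloxacin positive control (same range), DMSO negative control. Plates held 24 h at 37 °C; MIC taken as lowest concentration giving a clear inhibition zone. Triplicate runs, mean MIC reported.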

Staphylococcus aureus [1] = test: Antibacterial activity against Staphylococcus aureus MTCC 96 assessed as inhibition of bacterial growth incubated for 24 hrs by agar well diffusion method; format: functional; conditions: MTCC 96, 24 h; method in brief: as §1
Staphylococcus aureus [2] = test: Antibacterial activity against Staphylococcus aureus MLS-16 MTCC 2940 assessed as inhibition of bacterial growth incubated for 24 hrs by agar well diffusion method; format: functional; conditions: MLS-16 MTCC 2940, 24 h; method in brief: as §1
Bacillus subtilis [3] = test: Antibacterial activity against Bacillus subtilis MTCC 121 assessed as inhibition of bacterial growth incubated for 24 hrs by agar well diffusion method; format: functional; conditions: MTCC 121, 24 h; method in brief: as §1
Candida albicans [4] = test: Antifungal activity against Candida albicans MTCC 183 assessed as inhibition of fungal growth incubated for 24 hrs by agar well diffusion method; format: functional
Method in brief: (§2)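 Candida strains from MTCC, pre-cultured and spread on Mueller Hinton agar. Wells received compound dissolved in 10% DMSO, 125–0.97 µg/mL; miconazole standard over the same range, DMSO negative control. After 24 h at 37 °C, MIC was read as the lowest concentration giving an inhibition zone. Duplicate experiments, means given.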

Candida albicans [5] = test: Antifungal activity against Candida albicans MTCC 227 assessed as inhibition of fungal growth incubated for 24 hrs by agar well diffusion method; format: functional; conditions: MTCC 227, 24 h; method in brief: as §2
Candida albicans [6] = test: Antifungal activity against Candida albicans MTCC 1637 assessed as inhibition of fungal growth incubated for 24 hrs by agar well diffusion method; format: functional; conditions: MTCC 1637, 24 h; method in brief: as §2
Candida albicans [7] = test: Antifungal activity against Candida albicans MTCC 3018 assessed as inhibition of fungal growth incubated for 24 hrs by agar well diffusion method; format: functional; conditions: MTCC 3018, 24 h; method in brief: as §2
Candida albicans [8] = test: Antifungal activity against Candida albicans MTCC 4748 assessed as inhibition of fungal growth incubated for 24 hrs by agar well diffusion method; format: functional; conditions: MTCC 4748, 24 h; method in brief: as §2
Candida albicans [9] = test: Antifungal activity against Candida albicans MTCC 7315 assessed as inhibition of fungal growth incubated for 24 hrs by agar well diffusion method; format: functional; conditions: MTCC 7315, 24 h; method in brief: as §2
Candida parapsilosis [10] = test: Antifungal activity against Candida parapsilosis MTCC 1744 assessed as inhibition of fungal growth incubated for 24 hrs by agar well diffusion method; format: functional; conditions: Lodderomyces parapsilosis, MTCC 1744, 24 h; method in brief: as §2
Nakaseomyces glabratus [11] = test: Antifungal activity against Candida glabrata MTCC 3019 assessed as inhibition of fungal growth incubated for 24 hrs by agar well diffusion method; format: functional; conditions: MTCC 3019, 24 h; method in brief: as §2
Pichia sporocuriosa [12] = test: Antifungal activity against Issatchenkia hanoiensis MTCC 4755 assessed as inhibition of fungal growth incubated for 24 hrs by agar well diffusion method; format: functional; conditions: MTCC 4755, 24 h; method in brief: as §2
Staphylococcus aureus [13] = test: Bactericidal activity against Staphylococcus aureus MTCC 96 assessed as bacterial killing incubated for 24 hrs; format: functional; conditions: MTCC 96, 24 h
Method in brief: (§3)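 Broth tube assay: compound at 0–125 µg/mL in Mueller Hinton broth, overnight culture added to 0.5 McFarland (1.5 × 10^8 cfu/mL), held 24 h at 37 °C. 10 µL from each tube plated on Mueller Hinton agar. MBC is the lowest concentration that kills the strain. Duplicates, means reported.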

Bacillus subtilis [14] = test: Bactericidal activity against Bacillus subtilis MTCC 121 assessed as bacterial killing incubated for 24 hrs; format: functional; conditions: MTCC 121, 24 h; method in brief: as §3
Escherichia coli [15] = test: Bactericidal activity against Escherichia coli MTCC 739 assessed as bacterial killing incubated for 24 hrs; format: functional; conditions: MTCC 739, 24 h; method in brief: as §3
MRC5 = test: Cytotoxicity against human MRC5 cells incubated for 48 hrs by MTT assay; format: cell-based; conditions: MRC5, 48 h
Method in brief: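 Normal human lung MRC5 cells grown 24 h in 96-well plates, then exposed to a range of compound concentrations for 48 h. MTT (250 µg/mL) added for 2 h, medium replaced by DMSO, absorbance read at 570 nm. Miconazole positive control, DMSO negative control. Triplicates, mean ± S.D.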

Pichia kudriavzevii = test: Antifungal activity against Candida krusei MTCC 3020 assessed as inhibition of fungal growth incubated for 24 hrs by agar well diffusion method; format: functional; conditions: MTCC 3020, 24 h; method in brief: as §2
Candida albicans [16] = test: Fungicidal activity against Candida albicans MTCC 183 assessed as fungal killing incubated for 24 hrs; format: functional
Method in brief: (§4)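 Compound at 125–0.97 µg/mL in Mueller Hinton broth in microcentrifuge tubes, each Candida strain added, held 24 h at 37 °C. 10 µL of the treated suspension plated on Mueller Hinton agar and incubated a further 24 h at 37 °C. MFC is the lowest concentration that kills the strain. Duplicates, means reported.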

Candida albicans [17] = test: Fungicidal activity against Candida albicans MTCC 4748 assessed as fungal killing incubated for 24 hrs; format: functional; conditions: MTCC 4748, 24 h; method in brief: as §4
Candida albicans [18] = test: Fungicidal activity against Candida albicans MTCC 7315 assessed as fungal killing incubated for 24 hrs; format: functional; conditions: MTCC 7315, 24 h; method in brief: as §4
Candida parapsilosis [19] = test: Fungicidal activity against Candida parapsilosis MTCC 1744 assessed as fungal killing incubated for 24 hrs; format: functional; conditions: Lodderomyces parapsilosis, MTCC 1744, 24 h; method in brief: as §4
Nakaseomyces glabratus [20] = test: Fungicidal activity against Candida glabrata MTCC 3019 assessed as fungal killing incubated for 24 hrs; format: functional; conditions: MTCC 3019, 24 h; method in brief: as §4
Pichia sporocuriosa [21] = test: Fungicidal activity against Issatchenkia hanoiensis MTCC 4755 assessed as fungal killing incubated for 24 hrs; format: functional; conditions: MTCC 4755, 24 h; method in brief: as §4
Bacillus subtilis [22] = test: Ratio of MBC to MIC against Bacillus subtilis MTCC 121; format: functional
Candida albicans [23] = test: Ratio of MFC to MIC against Candida albicans MTCC 183; format: functional
Candida albicans [24] = test: Ratio of MFC to MIC against Candida albicans MTCC 227; format: functional
Method in brief: (§5)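 MIC by agar well diffusion: Candida lawns on Mueller-Hinton agar, wells loaded with compound in 10% DMSO (125–0.97 µg/mL), 24 h at 37 °C, lowest concentration giving an inhibition zone. MFC: compound in Mueller-Hinton broth (125–0.97 µg/mL) with yeast, 24 h at 37 °C, 10 µL plated on agar, lowest killing concentration after 24 h. Ratio is MFC/MIC.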

Candida albicans [25] = test: Ratio of MFC to MIC against Candida albicans MTCC 1637; format: functional
Candida albicans [26] = test: Ratio of MFC to MIC against Candida albicans MTCC 3018; format: functional; method in brief: as §5
Candida albicans [27] = test: Ratio of MFC to MIC against Candida albicans MTCC 4748; format: functional; method in brief: as §5
Candida albicans [28] = test: Ratio of MFC to MIC against Candida albicans MTCC 7315; format: functional; method in brief: as §5
Candida parapsilosis [29] = test: Ratio of MFC to MIC against Candida parapsilosis MTCC 1744; format: functional; method in brief: as §5
Nakaseomyces glabratus [30] = test: Ratio of MFC to MIC against Candida glabrata MTCC 3019; format: functional; method in brief: as §5
Pichia sporocuriosa [31] = test: Ratio of MFC to MIC against Issatchenkia hanoiensis MTCC 4755; format: functional; method in brief: as §5
Escherichia coli [32] = test: Ratio of MBC to MIC for Escherichia coli MTCC 739; format: functional
Pseudomonas aeruginosa = test: Ratio of MBC to MIC for Pseudomonas aeruginosa MTCC 2453; format: functional
Raoultella planticola = test: Ratio of MBC to MIC for Klebsiella planticola MTCC 530; format: functional

## COc1cc(/C=N/NC(=O)c2n[nH]c3c2Cc2ccccc2-3)ccc1O
Micrococcus luteus
  MIC: 7.8 µg/mL (≈ 22.4 µM)
Staphylococcus aureus [1]
  MIC: 3.9 µg/mL (≈ 11.2 µM)
Staphylococcus aureus [2]
  MIC: 7.8 µg/mL (≈ 22.4 µM)
Bacillus subtilis [3]
  MIC: 3.9 µg/mL (≈ 11.2 µM)
Candida albicans [4]
  MIC: inactive
Candida albicans [5]
  MIC: 7.8 µg/mL (≈ 22.4 µM)
Candida albicans [6]
  MIC: 15.6 µg/mL (≈ 44.8 µM)
Candida albicans [7]
  MIC: 15.6 µg/mL (≈ 44.8 µM)
Candida albicans [8]
  MIC: 3.9 µg/mL (≈ 11.2 µM)
Candida albicans [9]
  MIC: 7.8 µg/mL (≈ 22.4 µM)
Candida parapsilosis [10]
  MIC: 15.6 µg/mL (≈ 44.8 µM)
Nakaseomyces glabratus [11]
  MIC: 3.9 µg/mL (≈ 11.2 µM)
Pichia sporocuriosa [12]
  MIC: 15.6 µg/mL (≈ 44.8 µM)
Staphylococcus aureus [13]
  MBC: 7.8 µg/mL (≈ 22.4 µM)
Bacillus subtilis [14]
  MBC: 7.8 µg/mL (≈ 22.4 µM)
Escherichia coli [15]
  MBC: 15.6 µg/mL (≈ 44.8 µM)
MRC5
  IC50: 31.2 µg/mL (≈ 89.6 µM)
Pichia kudriavzevii
  MIC: 15.6 µg/mL (≈ 44.8 µM)
Candida albicans [16]
  MFC: inactive
Candida albicans [17]
  MFC: 7.8 µg/mL (≈ 22.4 µM)
Candida albicans [18]
  MFC: 15.6 µg/mL (≈ 44.8 µM)
Candida parapsilosis [19]
  MFC: 31.2 µg/mL (≈ 89.6 µM)
Nakaseomyces glabratus [20]
  MFC: 7.8 µg/mL (≈ 22.4 µM)
Pichia sporocuriosa [21]
  MFC: 31.2 µg/mL (≈ 89.6 µM)
Bacillus subtilis [22]
  Ratio: 2
Candida albicans [23]
  Ratio: 2
Candida albicans [24]
  Ratio: 2
Candida albicans [25]
  Ratio: 2
Candida albicans [26]
  Ratio: 2
Candida albicans [27]
  Ratio: 2
Candida albicans [28]
  Ratio: 2
Candida parapsilosis [29]
  Ratio: 2
Nakaseomyces glabratus [30]
  Ratio: 2
Pichia sporocuriosa [31]
  Ratio: 2
Escherichia coli [32]
  Ratio: 2
Pseudomonas aeruginosa
  Ratio: 2
Raoultella planticola
  Ratio: 2

## O=C(N/N=C/c1ccc(O)cc1)c1n[nH]c2c1Cc1ccccc1-2
Micrococcus luteus
  MIC: 7.8 µg/mL (≈ 24.5 µM)
Staphylococcus aureus [1]
  MIC: 3.9 µg/mL (≈ 12.3 µM)
Staphylococcus aureus [2]
  MIC: 3.9 µg/mL (≈ 12.3 µM)
Bacillus subtilis [3]
  MIC: 7.8 µg/mL (≈ 24.5 µM)
Candida albicans [4]
  MIC: inactive
Candida albicans [5]
  MIC: 7.8 µg/mL (≈ 24.5 µM)
Candida albicans [6]
  MIC: 15.6 µg/mL (≈ 49 µM)
Candida albicans [7]
  MIC: 7.8 µg/mL (≈ 24.5 µM)
Candida albicans [8]
  MIC: > 31.2 µg/mL
Candida albicans [9]
  MIC: 15.6 µg/mL (≈ 49 µM)
Candida parapsilosis [10]
  MIC: 15.6 µg/mL (≈ 49 µM)
Nakaseomyces glabratus [11]
  MIC: > 31.2 µg/mL
Pichia sporocuriosa [12]
  MIC: 31.2 µg/mL (≈ 98 µM)
Staphylococcus aureus [13]
  MBC: 7.8 µg/mL (≈ 24.5 µM)
Bacillus subtilis [14]
  MBC: 15.6 µg/mL (≈ 49 µM)
Escherichia coli [15]
  MBC: 7.8 µg/mL (≈ 24.5 µM)
MRC5
  IC50: 35.6 µg/mL (≈ 112 µM)
Pichia kudriavzevii
  MIC: 15.6 µg/mL (≈ 49 µM)
Candida albicans [16]
  MFC: inactive
Candida albicans [17]
  MFC: > 62.5 µg/mL
Candida albicans [18]
  MFC: 31.2 µg/mL (≈ 98 µM)
Candida parapsilosis [19]
  MFC: 31.2 µg/mL (≈ 98 µM)
Nakaseomyces glabratus [20]
  MFC: > 62.5 µg/mL
Pichia sporocuriosa [21]
  MFC: 62.4 µg/mL (≈ 196 µM)
Bacillus subtilis [22]
  Ratio: 2
Candida albicans [23]
  Ratio: 2
Candida albicans [24]
  Ratio: 2
Candida albicans [25]
  Ratio: 2
Candida albicans [26]
  Ratio: 2
Candida albicans [27]
  Ratio: 2
Candida albicans [28]
  Ratio: 2
Candida parapsilosis [29]
  Ratio: 2
Nakaseomyces glabratus [30]
  Ratio: 2
Pichia sporocuriosa [31]
  Ratio: 2
Escherichia coli [32]
  Ratio: 2
Pseudomonas aeruginosa
  Ratio: 2
Raoultella planticola
  Ratio: 2
